How the values were obtained:
γ-secretase [1] = assay: GM1-bound Aβ in TBS-Tx extracts of 3 mo J20 tg mice after Compound E; assay type: in vivo, mouse
How it was run: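 3-month J20 transgenic mice were injected with test compound or vehicle, and brains were harvested 2.5 h or 5 h later. Brains were Dounce-homogenized in ice-cold TBS (20 mM Tris-HCl, 150 mM NaCl, pH 7.4) with protease inhibitors and spun 175,000 g for 30 min at 4 °C. The pellet was re-extracted the same way in TBS-1% Triton-X. Both extracts underwent R1282 IP, then WB: 3D6+6E10+266+2G3+21F12 for Aβ, CTβ for GM1. N=4 vehicle mice; mean ± SEM; 2-way ANOVA with Bonferroni post-test.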

γ-secretase [2] = conditions: ref Hong et al., 2011; cited from earlier work

In the case of `C[C@H](NC(=O)Cc1cc(F)cc(F)c1)C(=O)N[C@H]1N=C(c2ccccc2)c2ccccc2N(C)C1=O` [Compound E], the “Levels of GM1-bound Aβ in TBS-Tx” value (γ-secretase [1]; 3 mo J20 tg mice, brains harvested 2.5 h or 5 h after injection, N=3 and 4 mice) is given as “decreased”, the “Effect on total GM1 levels in the brain” value (γ-secretase [1]; data not shown) is given as “no effect” and the “t1/2 of decline in brain ISF Aβ” value (γ-secretase [2]) is given as ~ 2 h.

— PMC4129520 (Neuron, 2014)
